Experimental data as given in article PMC7226286 (Cancer Science, 2020).

System: STAT3 and RAF/MEK/ERK pathways in SAS xenograft tumors
Assay: Western blot of SAS xenograft tumor lysates
Type: in vivo, mice
Conditions: day 12, 6 hours after final administration
In short: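 Male BALB/c nude mice (6 weeks old) bearing subcutaneous SAS oral tumours; test compound (50 or 60 mg/kg), a kinase inhibitor (10 mg/kg), the combination or vehicle given orally, 5 days on/2 off from day 1 (palpable tumours). Day 12: tumours (n = 3) excised 6 h after last dose, snap-frozen, lysed; immunoblot for pY705-STAT3, STAT3, pT202/Y204-ERK1/2, ERK1/2, survivin, β-actin.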

SMILES: CNC(=O)c1cc(Oc2ccc(NC(=O)Nc3ccc(Cl)c(C(F)(F)F)c3)cc2)ccn1 [Sorafenib]
- phospho‐ERK in tumor tissues: clearly reduced
- phospho‐STAT3 in tumor tissues: clearly reduced
- survivin in tumor tissues: moderately suppressed
